Compound activity (PubChem)
KCC2 mod – KCC2 cotransporter modulators, thallium flux, primary screen, cell-based, HEK293 KCC2, FluoZin-2 fluorescence, MLSMR; B-score of Tl+ flux slope (higher = more flux/activation; lower = inhibition) at 10 µM; KCC2 cells, thallium flux FluoZin-2 fluorescence; Solute carrier family 12 member 5 (Homo sapiens), Q9H2X9; actives 2.2% (n = 190,000);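 active means thallium flux slope and its plate-corrected score both differing from the plate sample mean at a set confidence after two filtering rounds, in either direction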;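 further: slope of fluorescence scaled to starting intensity during 10 to 20 s after thallium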
Target sequence (Q9H2X9 whole entry, looked up): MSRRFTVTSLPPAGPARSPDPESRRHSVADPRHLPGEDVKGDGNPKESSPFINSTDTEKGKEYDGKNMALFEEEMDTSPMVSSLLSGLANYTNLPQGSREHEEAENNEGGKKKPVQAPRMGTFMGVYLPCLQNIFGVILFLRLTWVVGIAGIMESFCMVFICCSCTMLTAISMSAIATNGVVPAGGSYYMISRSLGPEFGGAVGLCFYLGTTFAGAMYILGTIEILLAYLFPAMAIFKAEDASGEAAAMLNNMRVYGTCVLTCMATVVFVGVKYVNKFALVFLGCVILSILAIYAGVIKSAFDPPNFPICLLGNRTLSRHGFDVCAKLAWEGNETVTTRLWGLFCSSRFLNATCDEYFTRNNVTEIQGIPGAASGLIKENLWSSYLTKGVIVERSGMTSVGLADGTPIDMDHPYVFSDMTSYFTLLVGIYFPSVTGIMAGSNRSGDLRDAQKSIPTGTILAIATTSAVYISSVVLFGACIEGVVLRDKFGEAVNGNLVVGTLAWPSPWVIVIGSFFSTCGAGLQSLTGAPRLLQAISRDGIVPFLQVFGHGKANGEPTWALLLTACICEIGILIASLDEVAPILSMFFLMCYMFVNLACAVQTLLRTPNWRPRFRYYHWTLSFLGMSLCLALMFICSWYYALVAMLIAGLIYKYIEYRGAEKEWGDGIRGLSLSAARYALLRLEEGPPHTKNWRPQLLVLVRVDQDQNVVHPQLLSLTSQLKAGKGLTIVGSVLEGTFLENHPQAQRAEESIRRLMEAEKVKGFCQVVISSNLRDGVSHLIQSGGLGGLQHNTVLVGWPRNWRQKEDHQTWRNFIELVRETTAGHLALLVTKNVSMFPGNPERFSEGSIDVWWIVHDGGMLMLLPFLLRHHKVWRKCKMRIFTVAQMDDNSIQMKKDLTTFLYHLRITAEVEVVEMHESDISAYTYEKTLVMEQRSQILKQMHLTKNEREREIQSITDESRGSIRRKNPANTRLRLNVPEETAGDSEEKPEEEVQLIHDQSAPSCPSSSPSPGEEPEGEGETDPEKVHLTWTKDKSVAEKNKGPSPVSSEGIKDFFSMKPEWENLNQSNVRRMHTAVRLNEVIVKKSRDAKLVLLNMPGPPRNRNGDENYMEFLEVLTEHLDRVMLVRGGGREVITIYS
MrgX1 allo act – positive allosteric modulators of MrgX1, primary screen, HEK293 cells, Fluo-4 calcium flux. Mas-related G-protein coupled receptor member X1 (Homo sapiens), Q96LB2. FDSS; active compounds read high. B-score at 10 µM. actives 0.63% (n = 310,000). AID 588675, 2011;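 active means plate-corrected calcium response at least 3 library SD above typical, normal starting fluorescence, not activating the receptor alone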;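 further: compound read alongside a low EC10 to EC30 dose of BAM8-22 agonist; peak minus trough fluorescence over baseline measured at the second addition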
MrgX1 agonist – agonists of human MrgX1 receptor, primary screen, HEK293 cells, Fluo-4 calcium flux; B-score at 10 µM; actives 0.44% (n = 310,000); Mas-related G-protein coupled receptor member X1 (Homo sapiens), Q96LB2; AID 588627, 2011; Fluo-4 calcium fluorescence, agonist mode; active compounds read high;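 active means calcium response B-score plate-corrected fluorescence ratio at least 3 library SD, with starting fluorescence B-score inside 5 SD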
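Assay system: MrgX1-expressing HEK293 cells / Amount: fifteen thousand cells per well / Doses: test compound in the initial addition of three / Timing: cells plated overnight, dye loaded 0.5 h 37 °C, 0.5 h room temperature / Technique: kinetic calcium dye fluorescence, Fluo-4 NW / Control set: positive and negative controls per plate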
RGS4 act – RGS4 potentiators or activators, primary screen, cell-based, HEK293 M3R inducible RGS4, calcium flux; carbachol calcium flux Fluo4; active compounds read low; B-score at 10 µM; actives 0.92% (n = 310,000); AID 463111, 2010;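 active means B-score of the integrated calcium signal more than 4 SD below the library mean, with starting fluorescence not abnormally high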;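 further: negative B-score means reduced calcium response which marks RGS4 activation or potentiation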
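System: HEK293 FlpIn-TREx cells, stable M3R, doxycycline-inducible RGS4. Timing: overnight RGS4 induction, 30 min dye load 37 °C, 20 min compound RT. Also added: carbachol, ECmax concentration. Measured by: Fluo4 fluorescence kinetic imaging of calcium. Evaluation: integrated calcium ratio converted to B score.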
MrgX1 antagonist – antagonists of human MrgX1 receptor, primary screen, HEK293 cells, Fluo-4 calcium flux; actives 1.3% (n = 310,000); Mas-related G-protein coupled receptor member X1 (Homo sapiens), Q96LB2; BAM8-22 antagonism; active compounds read low; B-score at 10 µM;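 active means calcium-response B-score plate-corrected more than 3 library SD below zero, starting fluorescence within 5 deviations, no agonist response on first addition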;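 further: peak minus trough fluorescence over baseline after final BAM8-22 challenge near maximal dose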
RGS4 inh – RGS4 inhibitors, primary screen, cell-based, HEK293 M3R inducible RGS4, calcium flux; Regulator of G-protein signaling 4 (Homo sapiens), P49798; Fluo-4 calcium flux; active compounds read high; triggered by carbachol at its EC20; B-score at 10 µM; actives 0.45% (n = 310,000); AID 463165, 2010;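 active means B-score, a plate-corrected calcium signal, over three deviations above library mean, with baseline fluorescence within five deviations of library mean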;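 further: RGS4 expression induced by doxycycline in cells with stable M3 receptor; B-score is computed from the integrated fluorescence ratio over baseline after carbachol; higher B-score means a larger calcium signal and so more RGS4 inhibition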
KCC2 secondary – KCC2 modulators in sodium-free buffer, confirmation, cell-based, HEK293 KCC2, thallium flux, secondary assay | normalised thallium flux (F/F0 slope) at 10 µM | shares compounds with KCC2 mod | FluoZin2 fluorescence; active compounds read high | actives 15% (n = 3,700);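 active means thallium flux slope above the same plate's solvent-only control mean plus 3 SD; inconclusive means the two replicate wells disagree; inactive means no significant difference from solvent-only control wells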
KCC2 bumet counter – thallium flux persisting under bumetanide in KCC2 cells, confirmation, counter-screen for KCC2 modulator project, cell-based, HEK293 KCC2, FluoZin2, secondary assay 3. shares compounds with KCC2 mod. HEK293-KCC2 + bumetanide/ouabain; active compounds read high. normalized thallium flux at 10 µM. actives 49% (n = 3,700). AID 1714, 2009;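 active means thallium entry rate above the same plate's blocked-transporter control wells by more than 3 SD; inconclusive means the two repeat wells disagree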;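 further: raw slope of fluorescence over initial fluorescence between 10 and 20 s after thallium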
KCC2 secondary2 – KCC2 modulators without ouabain present, confirmation, cell-based, HEK293 KCC2, thallium flux, FluoZin2, secondary assay 2. normalized thallium flux at 10 µM. thallium flux FluoZin2 fluorescence; actives lie on both sides; F/F0 rise rate, 10–20 s post-thallium. actives 23% (n = 3,700). AID 1715, 2009. shares compounds with KCC2 mod;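 active means thallium flux slope more than 3 SD above or below the plate's solvent-only control mean, mostly below; inconclusive means the two repeat wells disagreed; inactive means no significant shift from solvent-only controls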
HEK counter1 – thallium flux modulation in parental HEK cells, confirmation, counter-screen for KCC2 modulator project, cell-based, counterscreen 1; HEK293 parental cells, thallium flux FluoZin2, ouabain; baseline-ratio fluorescence slope, 10–20 s after thallium; thallium flux rate (normalised fluorescence) at 10 µM; shares compounds with KCC2 mod; actives 46% (n = 3,700);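 active means thallium flux rate significantly above the same plate's solvent-only control wells, beyond their mean plus 3 SD; inconclusive means the two replicate wells gave conflicting results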
KCC2 ouabain – KCC2 inhibitors and activators, ouabain retest, confirmation, HEK-KCC2 cells. shares compounds with KCC2 mod. HEK293-KCC2, thallium flux FluoZin2 fluorescence; bidirectional: low = inhibitor, high = activator. raw Tl+ flux slope (below DMSO = inhibition, above = activation) at 10 µM. actives 48% (n = 3,700). AID 1717, 2009;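 active means thallium flux slope beyond 3 SD from same-plate DMSO control mean in most replicates, usually higher, sometimes lower; inconclusive means repeat tests gave conflicting results; inactive means no significant difference from controls in most replicates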;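 further: slope of initial-normalized fluorescence between seconds 10 and 20 after thallium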
HEK293 Tl flux2 – native HEK Tl+ uptake effects, second counter-screen – HEK cells, counterscreen 2, counter-screen for KCC2 modulator project, confirmation. shares compounds with KCC2 mod. HEK293 parental, thallium flux FluoZin-2 fluorescence slope. actives 33% (n = 3,700). thallium flux slope at 10 µM;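 active means thallium flux slope above the same plate's solvent-control mean plus 3 SD in both duplicate wells; inconclusive means duplicate wells that disagreed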;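 further: run without ouabain in cells lacking the KCC2 cotransporter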
Large screens that a line does not name were inactive (follow-up assays come after a bar, where shown). A selection: hits, their analogues and other compounds. The true share with any hit is near 4.7%.

O=C(O)c1cccc(N2C(=O)c3cc([N+](=O)[O-])cc4cc([N+](=O)[O-])cc(c34)C2=O)c1	none (no result: KCC2 mod)
CC(C)CN(C(=O)COC(=O)C12CC3CC(CC(C3)C1)C2)c1c(N)n(Cc2ccccc2)c(=O)[nH]c1=O	none (no result: KCC2 mod)
COc1ccc(/C=C2\Oc3cc(OCC(=O)N4CCC[C@H]4C(=O)O)ccc3C2=O)c(OC)c1	none (no result: KCC2 mod)
O=C(NC(=S)Nc1ccc(CN2CCOCC2)cc1)c1cc2ccccc2o1	KCC2 mod 12 | KCC2 secondary inactive | KCC2 bumet counter 0.016 | KCC2 secondary2 inactive | HEK counter1 0.02 | KCC2 ouabain 0.029 | HEK293 Tl flux2 0.015
Cc1ccc(/C=C2/Sc3ccccc3N(CC(=O)NCCCOC(C)C)C2=O)cc1	KCC2 mod -3.3, MrgX1 antagonist -4.8 | KCC2 secondary inactive | KCC2 bumet counter inactive | KCC2 secondary2 inconclusive | HEK counter1 inactive | KCC2 ouabain 0.014 | HEK293 Tl flux2 inactive
Cc1c(NC(=O)CN2C(=O)c3ccccc3S2(=O)=O)c(=O)n(-c2ccccc2)n1C	KCC2 mod 3.4 | KCC2 secondary inactive | KCC2 bumet counter inactive | KCC2 secondary2 inactive | HEK counter1 inactive | KCC2 ouabain inactive | HEK293 Tl flux2 inconclusive
Cc1ccccc1SCC(=O)OCC(=O)Nc1sccc1C(N)=O	none
O=S(=O)(NCCCN1CCOCC1)c1ccc(Cl)s1	none
COC1=CC(=O)C[C@@H](C)[C@]12Oc1c(Cl)c(OC)cc(OC)c1C2=O	none (no result: KCC2 mod)
CCOc1ccc(/C=C2\SC(=S)N(C(C(=O)O)c3ccccc3)C2=O)cc1OC (configuration not stated)	none
Cn1c(-c2ccc3nc(N)sc3c2)nc2cc(N)ccc21	none (no result: KCC2 mod) | KCC2 secondary inconclusive | KCC2 bumet counter inconclusive | KCC2 secondary2 inactive | HEK counter1 inactive | KCC2 ouabain inactive | HEK293 Tl flux2 inactive
O=C(Nc1nnc(-c2ccccc2)o1)C1CCCN1S(=O)(=O)c1cccs1 (configuration not stated)	none (no result: KCC2 mod)
CC(=O)Nc1ccc(S(=O)(=O)NC2CCCCCC2)cc1	none (no result: KCC2 mod)
N#Cc1ccc(CSc2nnc(Nc3ccccc3)s2)cc1	none
COc1ccc(CNC(=O)C2COc3ccccc3O2)c(OC)c1 (configuration not stated)	none (no result: KCC2 mod) | KCC2 secondary inactive | KCC2 bumet counter inactive | KCC2 secondary2 inactive | HEK counter1 inactive | KCC2 ouabain inactive | HEK293 Tl flux2 inactive
C[Si](C)(C)n1ccnc1	none (no result: KCC2 mod)
CCOC(=O)c1ccccc1NC1OC(=O)c2ccccc21 (configuration not stated)	KCC2 mod -3.9 | KCC2 secondary inconclusive | KCC2 bumet counter inactive | KCC2 secondary2 inactive | HEK counter1 inconclusive | KCC2 ouabain inactive | HEK293 Tl flux2 inconclusive
CC(OC(=O)c1cccc(S(=O)(=O)N(C)C)c1)C(=O)NCc1ccc2c(c1)OCO2 (configuration not stated)	none (no result: KCC2 mod)
O=C(NNC(=O)c1ccc(-c2ccccc2)cc1)c1ccccc1	KCC2 mod -3.7 | KCC2 secondary inactive | KCC2 bumet counter inconclusive | KCC2 secondary2 inactive | HEK counter1 inactive | KCC2 ouabain inactive | HEK293 Tl flux2 inconclusive
O=C(Cn1cnc2c(nnn2Cc2ccc(F)cc2)c1=O)N1CCCc2ccccc21	KCC2 mod -4 | KCC2 secondary inactive | KCC2 bumet counter inactive | KCC2 secondary2 0.025 | HEK counter1 inactive | KCC2 ouabain inactive | HEK293 Tl flux2 inactive
CC(C)(C)NC(=O)C(=O)NNC(=O)c1ccccc1Br	KCC2 mod 9.6 | KCC2 secondary 0.015 | KCC2 bumet counter 0.024 | KCC2 secondary2 inactive | HEK counter1 inconclusive | KCC2 ouabain 0.03 | HEK293 Tl flux2 inactive
O=C(NC(=S)Nc1ccccc1[N+](=O)[O-])c1ccco1	KCC2 mod 25.4 | KCC2 secondary 0.0171 | KCC2 bumet counter 0.077 | KCC2 secondary2 inactive | HEK counter1 0.0321 | KCC2 ouabain 0.0645 | HEK293 Tl flux2 0.0161
O=C(CSC1=NS(=O)(=O)c2cc(F)ccc2N1)Nc1cccc(F)c1	none (no result: KCC2 mod)
CN(c1ccc(C(=O)NCc2ccncc2)cc1)S(=O)(=O)c1ccc(Cl)cc1	none (no result: KCC2 mod)
Cc1ccnc(NC(=S)NC(=O)c2ccco2)c1	KCC2 mod 7.5 | KCC2 secondary 0.015 | KCC2 bumet counter 0.057 | KCC2 secondary2 inactive | HEK counter1 0.02 | KCC2 ouabain 0.046 | HEK293 Tl flux2 0.013
O=C(NNC(=S)Nc1cccc(C(F)(F)F)c1)c1ccccc1Cl	none
COc1ccc(Nc2nc(-c3ccc4c(c3)NC(=O)CO4)cs2)cc1	none
Cc1c(O)ccc(/C(Cc2ccc3ccccc3n2)=N\O)c1O	KCC2 mod -4.9 | KCC2 secondary inactive | KCC2 bumet counter inactive | KCC2 secondary2 inactive | HEK counter1 inactive | KCC2 ouabain 0.015 | HEK293 Tl flux2 inactive
